Reference: ChEMBL document CHEMBL1806378, “Osteogenic constituents from Pterospermum acerifolium Willd. flowers” (Bioorg Med Chem Lett, 2011)
Active and inactive are the calls of the source. The rule behind the calls is not given here.

How the values were obtained:
[1] = tested on: Osteoblast; experiment: Induction of osteogenesis in rat calvaria-derived primary osteoblasts assessed as increase in ALP activity after 48 hrs by bradford assay relative to control; assay type: functional, cell-based
Method in brief: (§1)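 Primary rat calvarial osteoblasts (2 × 10^3 cells) seeded and exposed to graded compound concentrations for 48 h; BMP-2 as positive control, vehicle as control. ALP measured with p-nitrophenylphosphate substrate, read at 405 nm, normalized to total protein by Bradford assay. Three independent experiments, six replicates per point; mean ± SEM, one-way ANOVA versus control.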

[2] = tested on: Osteoblast; experiment: Induction of osteogenesis in rat calvaria-derived primary osteoblasts assessed as increase in ALP activity at 10 pM after 48 hrs by bradford assay relative to control; assay type: functional, cell-based; method in brief: as §1
[3] = tested on: Osteoblast; experiment: Induction of osteogenesis in rat calvaria-derived primary osteoblasts assessed as increase in ALP activity at 100 pM after 48 hrs by bradford assay relative to control; assay type: functional, cell-based; method in brief: as §1
[4] = tested on: Osteoblast; experiment: Induction of osteogenesis in rat calvaria-derived primary osteoblasts assessed as increase in ALP activity at 1 nM to 1 uM after 48 hrs by bradford assay relative to control; assay type: functional, cell-based; method in brief: as §1
[5] = Cytotoxicity against rat calvaria-derived primary osteoblasts assessed as cell viability by MTT assay; assay type: cell-based; conditions: osteoblast
[6] = tested on: Osteoblast; experiment: Induction of osteogenesis in rat calvaria-derived primary osteoblasts assessed as increase in BMP2 mRNA level at 100 pM after 48 hrs by quantitative PCR analysis; assay type: functional, cell-based
Method in brief: (§2)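 Primary rat calvarial osteoblasts treated 48 h at 100 pM; BMP-2, Col1 and runx2 transcript levels quantified by qPCR (optimized protocol). Four independent experiments in triplicate per treatment point; mean ± SEM compared with control.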

[7] = tested on: Osteoblast; experiment: Induction of osteogenesis in rat calvaria-derived primary osteoblasts assessed as increase in runx2 mRNA level at 100 pM after 48 hrs by quantitative PCR analysis; assay type: functional, cell-based; method in brief: as §2
[8] = tested on: Osteoblast; experiment: Induction of osteogenesis in rat calvaria-derived primary osteoblasts assessed as increase in Col1 mRNA level at 100 pM after 48 hrs by quantitative PCR analysis; assay type: functional, cell-based; method in brief: as §2
[9] = tested on: Bone marrow cell; experiment: Induction of mineralization in rat femur-derived bone marrow cells at 100 pM after 21 days by Alizarin Red S staining; assay type: functional, cell-based
Method in brief: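 Rat bone marrow cells (2 × 10^5) seeded and incubated 21 days with 100 pM compound; cells fixed, stained with alizarin red-S, dye extracted and optical density measured colorimetrically. Four independent experiments in triplicate; mean ± SEM versus control.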

SMILES	Activity [1]	Activity [2]	Activity [3]	Activity [4]	Activity [5]	Activity [6]	Activity [7]	Activity [8]	Activity [9]
C[C@@H]1O[C@@H](O[C@H]2[C@H](Oc3cc(O)c4c(=O)cc(-c5ccc(O)c(O)c5)oc4c3)O[C@H](CO)[C@@H](O)[C@@H]2O)[C@H](O)[C@H](O)[C@H]1O	inactive	–	–	–	–	–	–	–	–
O=C(/C=C/c1ccc(O)cc1)OC[C@H]1O[C@@H](Oc2c(-c3ccc(O)cc3)oc3cc(O)cc(O)c3c2=O)[C@H](O)[C@@H](O)[C@@H]1O [TILIROSIDE]	–	Active	Active	inactive	Non-toxic	Active	Active	Active	Active
O=c1cc(-c2ccc(O)c(O)c2)oc2cc(O[C@@H]3O[C@H](CO)[C@@H](O)[C@H](O)[C@H]3O)cc(O)c12	inactive	–	–	–	–	–	–	–	–
COc1cc(C(O)C(O)CO)ccc1Oc1ccc(-c2cc(=O)c3c(O)cc(O)cc3o2)cc1O (centres undefined) [PTEROSPERMIN A]	–	Active	Active	inactive	Non-toxic	Active	Active	Active	Active
O=c1cc(-c2cccc(O)c2)oc2cc(O)c(O[C@@H]3O[C@H](CO)[C@@H](O)[C@H](O)[C@H]3O)c(O)c12	inactive	–	–	–	–	–	–	–	–
O=C1OC(O)C=C1O (centres undefined) [PTEROSPERMIN C]	–	Active	Active	inactive	Non-toxic	Active	Active	Active	Active
CC1=CC(=O)CC(C)(C)[C@H]1/C=C/[C@H](C)O[C@@H]1O[C@H](CO)[C@@H](O)[C@H](O)[C@H]1O	inactive	–	–	–	–	–	–	–	–
C=C[C@@](C)(CCC=C(C)C)O[C@@H]1O[C@H](CO[C@@H]2O[C@@H](C)[C@H](O)[C@@H](O)[C@H]2O)[C@@H](O)[C@H](O)[C@H]1O	inactive	–	–	–	–	–	–	–	–
